Data: ChEMBL document CHEMBL2380260, “Structure-activity relationship of N,N'-disubstituted pyrimidinetriones as Ca(V)1.3 calcium channel-selective antagonists for Parkinson's disease” (J Med Chem, 2013)

Legend:
[1] = target: Voltage-dependent L-type calcium channel subunit alpha-1D (Rattus norvegicus, UniProt P27732); assay: Antagonist activity at rat CaV1.3alpha1D transfected in HEK293 cells by FLIPR assay; type: cell-based
Method in brief: (§1)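 HEK293 cells stably expressing the L-type channel (rat CaV1.3 α1D with all alternative splice sites, or rabbit CaV1.2 α1C), each co-expressed with rat β3 and α2δ-1 subunits. Cells plated at 4 × 10⁴ cells/well and cultured in DMEM with 10% FBS for 4 days. Calcium influx read by Fluo-8 no-wash dye fluorescence on FLIPR Tetra. IC50 from triplicate percent-inhibition data fitted to a one-site sigmoidal model.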

[2] = target: Voltage-dependent L-type calcium channel subunit alpha-1C (Oryctolagus cuniculus, UniProt P15381); assay: Antagonist activity at rabbit CaV1.2alpha1C transfected in HEK293 cells by FLIPR assay; type: cell-based; method in brief: as §1
[3] = Selectivity ratio of IC50 for rabbit CaV1.2alpha1C to IC50 for rat CaV1.3alpha1D
Method in brief: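 Selectivity is defined as […] the ratio of the CaV1.2 IC50 to the CaV1.3 IC50. Both IC50s come from the Fluo-8 FLIPR calcium influx assay in stably transfected HEK293 cells, each run in triplicate and fitted to a one-site sigmoidal model.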

Chain of Voltage-dependent L-type calcium channel subunit alpha-1C (P15381 whole entry): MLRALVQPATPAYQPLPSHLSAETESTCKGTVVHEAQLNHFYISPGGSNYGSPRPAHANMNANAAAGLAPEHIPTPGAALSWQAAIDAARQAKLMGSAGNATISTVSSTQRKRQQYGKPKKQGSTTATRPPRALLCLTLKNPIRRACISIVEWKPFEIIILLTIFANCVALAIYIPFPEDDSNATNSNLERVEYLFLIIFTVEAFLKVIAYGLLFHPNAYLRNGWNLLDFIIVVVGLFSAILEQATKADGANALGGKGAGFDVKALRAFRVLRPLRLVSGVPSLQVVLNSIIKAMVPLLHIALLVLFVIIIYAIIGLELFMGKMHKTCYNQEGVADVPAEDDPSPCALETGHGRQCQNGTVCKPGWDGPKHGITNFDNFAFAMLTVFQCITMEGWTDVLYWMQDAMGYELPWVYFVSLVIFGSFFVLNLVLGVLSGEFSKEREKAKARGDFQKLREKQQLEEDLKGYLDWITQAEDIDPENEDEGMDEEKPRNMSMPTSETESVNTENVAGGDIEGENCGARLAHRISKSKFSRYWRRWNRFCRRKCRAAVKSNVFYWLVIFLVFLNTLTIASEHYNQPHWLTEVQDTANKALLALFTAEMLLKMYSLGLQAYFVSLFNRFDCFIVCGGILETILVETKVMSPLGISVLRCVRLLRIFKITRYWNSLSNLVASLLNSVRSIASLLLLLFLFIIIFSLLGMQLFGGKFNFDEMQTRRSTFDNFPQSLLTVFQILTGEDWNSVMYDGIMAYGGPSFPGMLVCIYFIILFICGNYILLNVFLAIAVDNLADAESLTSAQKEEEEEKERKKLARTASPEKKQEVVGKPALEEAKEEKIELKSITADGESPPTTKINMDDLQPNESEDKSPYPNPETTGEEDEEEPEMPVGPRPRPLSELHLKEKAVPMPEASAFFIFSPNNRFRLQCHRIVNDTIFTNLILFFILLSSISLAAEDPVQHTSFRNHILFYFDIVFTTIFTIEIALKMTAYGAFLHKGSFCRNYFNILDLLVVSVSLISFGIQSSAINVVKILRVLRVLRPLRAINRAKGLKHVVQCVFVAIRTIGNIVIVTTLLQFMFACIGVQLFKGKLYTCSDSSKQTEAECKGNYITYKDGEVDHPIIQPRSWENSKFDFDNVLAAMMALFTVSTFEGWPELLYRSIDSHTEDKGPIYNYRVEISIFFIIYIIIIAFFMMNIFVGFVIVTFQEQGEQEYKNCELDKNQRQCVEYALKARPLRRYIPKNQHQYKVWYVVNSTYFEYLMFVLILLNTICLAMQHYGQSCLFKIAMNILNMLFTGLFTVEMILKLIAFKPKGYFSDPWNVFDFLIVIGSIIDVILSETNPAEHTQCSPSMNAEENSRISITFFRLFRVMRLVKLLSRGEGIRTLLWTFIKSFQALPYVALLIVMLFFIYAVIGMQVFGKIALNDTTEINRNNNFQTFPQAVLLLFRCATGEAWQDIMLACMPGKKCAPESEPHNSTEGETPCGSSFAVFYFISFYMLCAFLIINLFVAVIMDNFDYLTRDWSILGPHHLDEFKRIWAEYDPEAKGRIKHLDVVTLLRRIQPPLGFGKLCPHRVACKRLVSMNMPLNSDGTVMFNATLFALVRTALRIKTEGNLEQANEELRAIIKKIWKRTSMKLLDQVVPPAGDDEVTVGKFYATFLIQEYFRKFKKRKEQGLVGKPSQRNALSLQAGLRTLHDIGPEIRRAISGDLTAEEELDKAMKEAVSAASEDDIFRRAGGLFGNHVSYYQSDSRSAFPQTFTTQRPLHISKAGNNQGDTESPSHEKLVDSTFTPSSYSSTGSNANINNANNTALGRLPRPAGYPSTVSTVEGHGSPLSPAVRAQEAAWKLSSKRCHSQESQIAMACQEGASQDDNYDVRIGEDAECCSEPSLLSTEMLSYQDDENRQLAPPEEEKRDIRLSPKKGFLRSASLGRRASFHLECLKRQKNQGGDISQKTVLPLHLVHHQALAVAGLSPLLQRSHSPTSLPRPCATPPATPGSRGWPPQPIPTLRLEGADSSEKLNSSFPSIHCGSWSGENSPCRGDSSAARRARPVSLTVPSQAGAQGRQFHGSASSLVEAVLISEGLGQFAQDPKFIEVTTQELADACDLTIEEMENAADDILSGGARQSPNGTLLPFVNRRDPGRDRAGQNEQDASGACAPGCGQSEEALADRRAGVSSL
Chain of Voltage-dependent L-type calcium channel subunit alpha-1D (P27732 whole entry, canonical isoform): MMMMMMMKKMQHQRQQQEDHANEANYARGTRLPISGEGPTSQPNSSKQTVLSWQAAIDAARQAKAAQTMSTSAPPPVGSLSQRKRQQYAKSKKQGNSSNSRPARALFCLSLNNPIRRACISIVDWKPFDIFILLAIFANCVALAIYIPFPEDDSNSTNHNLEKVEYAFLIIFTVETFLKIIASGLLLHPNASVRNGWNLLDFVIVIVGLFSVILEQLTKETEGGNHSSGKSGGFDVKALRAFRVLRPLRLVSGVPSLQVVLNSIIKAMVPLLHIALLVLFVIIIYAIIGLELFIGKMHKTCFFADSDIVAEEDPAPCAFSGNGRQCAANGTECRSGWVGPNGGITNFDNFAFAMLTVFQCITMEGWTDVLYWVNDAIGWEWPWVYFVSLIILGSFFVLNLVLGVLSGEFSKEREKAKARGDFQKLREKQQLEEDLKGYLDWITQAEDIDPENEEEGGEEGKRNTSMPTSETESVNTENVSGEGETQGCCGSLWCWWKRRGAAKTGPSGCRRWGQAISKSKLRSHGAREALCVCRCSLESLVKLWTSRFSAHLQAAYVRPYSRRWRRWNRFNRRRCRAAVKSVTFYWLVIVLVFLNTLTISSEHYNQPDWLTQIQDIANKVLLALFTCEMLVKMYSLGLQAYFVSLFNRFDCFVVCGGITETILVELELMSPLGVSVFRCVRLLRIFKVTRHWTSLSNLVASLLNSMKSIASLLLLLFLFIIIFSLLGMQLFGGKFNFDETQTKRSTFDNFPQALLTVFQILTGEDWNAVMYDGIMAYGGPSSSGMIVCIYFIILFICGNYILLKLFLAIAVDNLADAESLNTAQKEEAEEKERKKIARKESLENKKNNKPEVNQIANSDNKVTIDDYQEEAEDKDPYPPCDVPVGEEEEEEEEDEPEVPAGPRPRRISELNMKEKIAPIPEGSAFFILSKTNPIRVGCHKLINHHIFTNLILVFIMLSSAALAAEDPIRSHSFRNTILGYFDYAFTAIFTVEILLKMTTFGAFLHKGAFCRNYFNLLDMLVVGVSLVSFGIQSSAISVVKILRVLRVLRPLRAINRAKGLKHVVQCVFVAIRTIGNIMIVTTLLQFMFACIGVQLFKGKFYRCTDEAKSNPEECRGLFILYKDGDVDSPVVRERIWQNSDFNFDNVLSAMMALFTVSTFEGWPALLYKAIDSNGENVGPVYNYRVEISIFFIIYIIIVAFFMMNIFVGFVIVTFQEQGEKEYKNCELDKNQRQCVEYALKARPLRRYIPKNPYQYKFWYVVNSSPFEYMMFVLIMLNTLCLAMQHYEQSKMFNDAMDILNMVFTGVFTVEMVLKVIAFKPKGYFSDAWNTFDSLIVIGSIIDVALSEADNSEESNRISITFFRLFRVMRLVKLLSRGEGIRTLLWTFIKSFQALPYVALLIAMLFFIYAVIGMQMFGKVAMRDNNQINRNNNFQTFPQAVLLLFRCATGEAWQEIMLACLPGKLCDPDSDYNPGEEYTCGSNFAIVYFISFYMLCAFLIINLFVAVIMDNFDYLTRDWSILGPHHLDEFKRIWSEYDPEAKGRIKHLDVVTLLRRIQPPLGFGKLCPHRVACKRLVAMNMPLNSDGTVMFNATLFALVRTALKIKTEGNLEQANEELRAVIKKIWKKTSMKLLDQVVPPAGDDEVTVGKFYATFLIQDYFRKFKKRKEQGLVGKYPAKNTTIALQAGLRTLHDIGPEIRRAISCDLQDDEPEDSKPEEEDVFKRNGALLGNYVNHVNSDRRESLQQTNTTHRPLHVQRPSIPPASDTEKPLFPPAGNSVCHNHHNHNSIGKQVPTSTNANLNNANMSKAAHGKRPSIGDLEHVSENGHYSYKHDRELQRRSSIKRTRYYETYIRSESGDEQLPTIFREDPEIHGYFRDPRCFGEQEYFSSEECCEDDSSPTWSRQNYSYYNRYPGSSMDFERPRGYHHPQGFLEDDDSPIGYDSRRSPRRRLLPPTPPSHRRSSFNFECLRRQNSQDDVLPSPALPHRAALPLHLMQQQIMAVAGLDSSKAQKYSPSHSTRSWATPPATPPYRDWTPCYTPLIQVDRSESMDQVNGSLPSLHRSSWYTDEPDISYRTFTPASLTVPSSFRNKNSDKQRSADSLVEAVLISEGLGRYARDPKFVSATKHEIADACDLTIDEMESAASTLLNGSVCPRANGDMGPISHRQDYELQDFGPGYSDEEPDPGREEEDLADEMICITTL

## O=C1CC(=O)N(C2CC3CCC2C3)C(=O)N1CCc1ccc(Cl)cc1 (mixture of isomers)
[1]
  IC50: 5.6 µM
[2]
  IC50: 50 µM
[3]
  Ratio IC50: 8.9

## O=C1CC(=O)N([C@H]2C[C@H]3CC[C@@H]2C3)C(=O)N1CCc1cccc(Cl)c1
[1]
  IC50: 3.5 µM
[2]
  IC50: > 100 µM
[3]
  Ratio IC50: > 29

## O=C1CC(=O)N(C2CCCC2)C(=O)N1CCc1ccc(OCc2ccccc2)cc1
[1]
  IC50: 34.1 µM
[2]
  IC50: 18.7 µM
[3]
  Ratio IC50: 0.5

## O=C1CC(=O)N([C@@H]2C[C@@H]3CC[C@H]2C3)C(=O)N1CCc1ccc(Cl)cc1
[1]
  IC50: 1.9 µM
[2]
  IC50: 54 µM
[3]
  Ratio IC50: 11

## CC(=O)O[C@@H]1CCC[C@@H]1N1C(=O)CC(=O)N(CCc2cccc(Cl)c2)C1=O
[1]
  IC50: 38.6 µM
[2]
  IC50: 23.4 µM
[3]
  Ratio IC50: 0.6

## O=C1CC(=O)N([C@@H]2C[C@@H]3CC[C@H]2C3)C(=O)N1CCc1cccc(Cl)c1
[1]
  IC50: 2 µM
[2]
  IC50: > 100 µM
[3]
  Ratio IC50: > 50

## O=C1CC(=O)N(C2CCCC2)C(=O)N1CCCc1ccccc1
[1]
  IC50: 7.6 µM
[2]
  IC50: 21.9 µM
[3]
  Ratio IC50: 2.9

## C[C@H](C1CCCCC1)N1C(=O)CC(=O)N(CCc2ccc(Cl)cc2)C1=O
[1]
  IC50: 8.1 µM
[2]
  IC50: > 100 µM
[3]
  Ratio IC50: > 12

## C[C@H]1CCC[C@@H]1N1C(=O)CC(=O)N(CCc2cccc(Cl)c2)C1=O (racemic)
[1]
  IC50: 11 µM
[2]
  IC50: 21 µM
[3]
  Ratio IC50: 1.8

## O=C1CC(=O)N(C2CCCC2)C(=O)N1CCc1cc(C(F)(F)F)cc(C(F)(F)F)c1
[1]
  IC50: 1.4 µM
[2]
  IC50: 2.6 µM
[3]
  Ratio IC50: 1.8

## CC1(C)CCC[C@H]1N1C(=O)CC(=O)N(CCc2cccc(Cl)c2)C1=O
[1]
  IC50: 2.5 µM
[2]
  IC50: 4.7 µM
[3]
  Ratio IC50: 1.9

## C[C@@H]1CCC[C@@H]1N1C(=O)CC(=O)N(CCc2cccc(Cl)c2)C1=O
[1]
  IC50: 5.5 µM
[2]
  IC50: 13 µM
[3]
  Ratio IC50: 2.3

## C[C@H]1CCC[C@H]1N1C(=O)CC(=O)N(CCc2cccc(Cl)c2)C1=O
[1]
  IC50: 7.3 µM
[2]
  IC50: 9.3 µM
[3]
  Ratio IC50: 1.3

## CC1(C)CCC[C@@H]1N1C(=O)CC(=O)N(CCc2cccc(Cl)c2)C1=O
[1]
  IC50: 2.1 µM
[2]
  IC50: 3.5 µM
[3]
  Ratio IC50: 1.6

## O=C1CC(=O)N(C2CCCC2)C(=O)N1CC(c1ccccc1)c1ccccc1
[1]
  IC50: 5.2 µM
[2]
  IC50: 8.1 µM
[3]
  Ratio IC50: 1.6

## COc1ccc([C@@H]2Sc3ccccc3N(CCN(C)C)C(=O)[C@@H]2OC(C)=O)cc1
[3]
  Ratio IC50: < 2

## C[C@@H](C1CCCCC1)N1C(=O)CC(=O)N(CCc2ccc(Cl)cc2)C1=O
[1]
  IC50: 8.3 µM
[2]
  IC50: > 100 µM
[3]
  Ratio IC50: > 12

## CC(CN1C(=O)CC(=O)N(C2CC3CCC2C3)C1=O)c1cccc(Cl)c1 (mixture of isomers)
[1]
  IC50: 2.4 µM
[2]
  IC50: 5.1 µM
[3]
  Ratio IC50: 2.1

## O=C1CC(=O)N(C2CCCC2)C(=O)N1CCc1ccc(Cl)c(Cl)c1
[1]
  IC50: 1.2 µM
[2]
  IC50: 3.4 µM
[3]
  Ratio IC50: 2.7

## O=C(OCCc1cccc(F)c1)[C@H]1CC[C@@H](N2C(=O)CC(=O)N(CCc3cccc(Cl)c3)C2=O)C1
[1]
  IC50: 9.7 µM
[2]
  IC50: 6.7 µM
[3]
  Ratio IC50: 0.7

## CC(C)(CN1C(=O)CC(=O)N(C2CCCC2)C1=O)c1cccc(Cl)c1
[1]
  IC50: 2.4 µM
[2]
  IC50: 12.6 µM
[3]
  Ratio IC50: 4.9
